# Source: PubChem BioAssay
# ZTA DNA inh: counter-screen for EBNA-1 inhibitors: inhibitors of Epstein-Barr virus ZTA; inhibition, % at 11 µM; P03206; ZTA-DNA binding, fluorescence polarization; AID 2234; actives 0.15% (n = 320,000); in the data active = inhibition above about 33%
# Target sequence (P03206 whole entry, looked up): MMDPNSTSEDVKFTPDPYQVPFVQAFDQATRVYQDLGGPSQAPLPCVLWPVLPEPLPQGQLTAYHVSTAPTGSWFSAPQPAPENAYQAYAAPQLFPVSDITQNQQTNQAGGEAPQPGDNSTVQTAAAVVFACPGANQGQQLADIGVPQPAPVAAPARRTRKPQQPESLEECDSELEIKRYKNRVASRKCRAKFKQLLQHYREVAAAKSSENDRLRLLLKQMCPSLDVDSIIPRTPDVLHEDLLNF
# EBV gp42 inh: blocks Epstein-Barr virus glycoprotein 42 binding | Fluorescence polarization binding assay, mP read-out | inhibition, % (tested at 21.74 µM) | actives 0.42% (n = 220,000); in the data active = inhibition above about 50%
# HCV core dimer: HCV core protein dimerization inhibition; TR-FRET GST/Flag-core106 dimerization, 1536-well; inhibition, % at 5 µM; actives 0.33% (n = 300,000); AID 1899;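 active = inhibition above the mean of all tested compounds plus 3 SD, set per screening campaign, cut at about 45% in these data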
#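 Material: GST/Flag-tagged HCV core106 proteins. Incubation: 4 h, 22.5 °C incubation. Read-out basis: inhibition (%) from 671 over 617 nm ratio. Measured by: TR-FRET, excitation 340 nm, emission 617 and 671 nm.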
# NS3 helicase inh: HCV NS3 helicase inhibition; NS3 helicase DNA unwinding, Cy5 molecular beacon fluorescence; actives 0.56% (n = 290,000); inhibition, % at 10.9 µM; AID 1800;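 active = inhibition above the mean of all tested compounds plus 3 SD, set per campaign, cut at about 35% in these data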;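 note: 0% = DMSO wells and 100% = thioflavine S control wells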
#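 Control set: DMSO versus 110 µM thioflavine S; Material: NS3 helicase fragment of HCV; Measured by: Cy5 fluorescence at 0 and 60 min, beacon hairpin quenching; Read-out basis: percent inhibition from t60/t0 fluorescence ratio; Times: reaction time 60 min, 25 °C; Repeats: single replicate; Compound dosing: single dose, 10.9 µM nominal final, DMSO 0.8% final.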
# EBNA-1 inhibitor: blocks EBNA-1 binding to DNA; inhibition, % at 14.8 µM; EBNA-1 DNA binding, fluorescence polarization; actives 0.34% (n = 300,000); AID 1950; in the data active = inhibition above about 28%
# MEX-5 binding: C. elegans MEX-5 TCR-2 RNA binding activity. activity score (negative = inhibition of binding), % at 10 µM. actives 0.38% (n = 300,000). AID 1832. MEX-5/FITC-TCR2 RNA binding, fluorescence polarization; active compounds read low;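 active = inhibition past about -25% in most replicates, and total fluorescence under double the plate's negative control median, limit read from the data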;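 note: 0% = DMSO and -100% = 5 µM competing unlabeled TCR2 RNA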
# * = called active by the depositor; u = inconclusive; x = not tested or not shown; + = active, no number. Rows were chosen to be rich in hits. Some 1.7% of all compounds tested hit in one or more screens of this group.
SMILES,ZTA DNA inh,EBV gp42 inh,HCV core dimer,NS3 helicase inh,EBNA-1 inhibitor,MEX-5 binding
CC1CC(C)CN(C(=O)COC(=O)c2nn(C)c(=O)c3ccccc23)C1 (stereo unspecified),-1,x,3,x,-1,-2
CCC(=O)C1CCCN(C(=O)CCc2nnc(-c3ccc(C(C)=O)s3)o2)C1 (stereo unspecified),-4,x,-10,2,5,4
C=CCc1cccc2cc(C(=O)Nc3ccc(S(=O)(=O)Nc4nnc(CC)s4)cc3)c(=O)oc12,2,73*,17,22,14,1
Cc1ccc(C(=O)NC(=S)N(C)C2CCCCC2)cc1,-12,x,-10,-6,-5,2
O=C(/C=C(\O)c1ccccc1)C(=O)NNC(=O)c1ccccc1,17,x,10,16,4,-14
CCC1(CC)NC(=O)N(CC(=O)Nc2sc3c(c2C(N)=O)CCC3)C1=O,-7,48,83*,29,0,-3
NC(=S)n1[nH]c(-c2ccc([N+](=O)[O-])cc2)c(N=Nc2ccc(Cl)cc2)c1=O,x,92*,x,15,x,x
COc1ccc(NS(=O)(=O)c2cccc(C(=O)NNC(=O)c3cc(S(N)(=O)=O)ccc3OC)c2)cc1,-6,x,2,x,-7,-4
COc1ccc(C(C(=O)NCC2CCCO2)N(C(=O)CNC(=O)c2ccco2)c2ccccc2)cc1OC (stereo unspecified),-10,x,-11,-2,-3,1
O=C(CSc1nnc(-c2ccco2)o1)N1CCCCC1,0,x,1,10,3,1
COc1ccccc1/C=C/C=c1\sc2nc(=O)c(Cc3ccccc3)nn2c1=O,9,-15,61*,13,-1,2
O=C(Nc1cccc(Cl)c1)c1cc(N=Nc2ccc([N+](=O)[O-])cc2Cl)ccc1O,-8,79*,3,26,-3,0
O=C1C(=Cc2cccn2-c2ccccc2)C(=O)c2ccccc21,6,-44,-1,0,-4,u
COc1ccc(C2=CC3=C(Br)C(=O)C(C)(OC(=O)c4ccco4)C(=O)C3=CO2)cc1 (stereo unspecified),12,11,27,x,12,-48*
COc1ccc(Cl)cc1NC(=O)c1nnn(CC(=O)Nc2ccc3c(c2)OCO3)c1N,-7,x,34,2,-4,0
CCOC(=O)/C=c1\s/c(=C\c2ccc(C(F)(F)F)cc2)c(=O)n1CC(=O)NCc1ccco1,1,-45,54*,21,-19,-4
CCOc1ccc(NC(=O)C(c2ccccn2)N(C(=O)CCl)c2ccc(OC)cc2)cc1 (stereo unspecified),7,-20,-2,-4,-2,-1
COc1ccc(OCc2nnc(SCC(=O)Nc3nnc(C4CC4)s3)n2C)cc1,-1,x,3,-1,1,-2
O=c1[nH]c2c(s1)C=Nc1ccccc1N2,9,119*,-109,1,6,-72*
CCCCN1CCN=C1N(C)C,-1,x,-2,x,7,x
CCN(CC)c1ccc(/C=C(\C#N)C(=O)c2ccc(Br)cc2)cc1,-4,+,2,22,15,-16
C=CCn1c(CSc2ccccc2[N+](=O)[O-])n[nH]c1=S,-8,x,65*,31,-1,-2
CC(Oc1ccccc1F)c1nnc(SCC(=O)Nc2ccc(N3CCOCC3)cc2)o1 (stereo unspecified),5,x,x,x,x,x
Cc1cc(O)c(CN(C)C)c2c1C(=O)/C(=C/c1ccco1)O2,6,x,1,13,6,-37*
O=C1c2ccccc2C(=O)c2c(Nc3ccc(CCO)cc3)ccc(O)c21,-17,17,-44,0,-10,1
Cn1c(=O)c2[nH]c(-c3ccccc3)c(O)c2n(C)c1=O,10,122*,-32,2,9,u
Cc1ccc(-n2nc3c(=O)n(CC(=O)NC4CCCCCC4)nc(C)c3c2C)cc1,-2,x,8,-2,1,0
